Measured values from ChEMBL document CHEMBL2146476, “Discovery of selective glucocorticoid receptor modulator MK-5932” (Bioorg Med Chem, 2011).
The source made the active and inactive calls. The rule behind the calls is not given here.

Legend:
[1] = biological target: T1, Glucocorticoid receptor (Homo sapiens) (UniProt P04150); experiment: Transactivation activity at GR-mediated modulation of MMTV promoter activity in human A549 cells transfected with luciferase gene linked to MMTV promoter after 16 hrs by luciferase reporter gene assay relative to dexamethasone; format: cell-based
T1 sequence (whole entry): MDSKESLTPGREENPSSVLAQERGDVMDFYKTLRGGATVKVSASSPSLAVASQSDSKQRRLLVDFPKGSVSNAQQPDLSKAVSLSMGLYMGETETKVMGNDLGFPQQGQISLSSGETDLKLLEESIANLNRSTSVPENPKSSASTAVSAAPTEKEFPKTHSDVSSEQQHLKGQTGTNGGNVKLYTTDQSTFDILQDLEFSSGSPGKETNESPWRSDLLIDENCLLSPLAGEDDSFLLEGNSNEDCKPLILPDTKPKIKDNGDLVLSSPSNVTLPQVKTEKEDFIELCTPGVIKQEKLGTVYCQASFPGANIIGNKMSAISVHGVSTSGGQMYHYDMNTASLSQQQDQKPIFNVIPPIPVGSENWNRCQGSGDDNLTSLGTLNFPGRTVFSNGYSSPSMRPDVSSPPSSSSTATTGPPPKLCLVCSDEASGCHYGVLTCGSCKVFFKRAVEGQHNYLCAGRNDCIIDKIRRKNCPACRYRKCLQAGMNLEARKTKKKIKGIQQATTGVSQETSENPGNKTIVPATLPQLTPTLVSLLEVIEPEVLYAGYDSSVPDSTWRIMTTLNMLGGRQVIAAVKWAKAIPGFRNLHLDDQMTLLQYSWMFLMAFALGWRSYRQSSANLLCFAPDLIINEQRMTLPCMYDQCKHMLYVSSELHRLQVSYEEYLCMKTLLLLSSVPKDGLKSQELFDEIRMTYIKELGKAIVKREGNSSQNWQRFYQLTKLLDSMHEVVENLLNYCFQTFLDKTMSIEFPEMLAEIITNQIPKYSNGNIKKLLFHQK
Procedure, shortened: (§1)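 HeLa or A549 cells transiently transfected with a luciferase reporter under the MMTV promoter (two GREs), in 10% charcoal-stripped FBS. Compound exposure 16 h, then luciferase measured. Activity expressed as percent of the span between DMSO and dexamethasone controls. Mean of at least three runs.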

[2] = biological target: T1, Glucocorticoid receptor (Homo sapiens); experiment: Transactivation activity at GR-mediated modulation of MMTV promoter activity in human HeLa cells transfected with luciferase gene linked to MMTV promoter after 16 hrs by luciferase reporter gene assay relative to dexamethasone; format: cell-based; procedure, shortened: as §1
[3] = biological target: T2, Glucocorticoid receptor (Homo sapiens, UniProt P04150); experiment: Displacement of [3H]-dexamethasone from human full length GR expressed in insect Sf21 cells
T2 sequence (P04150 whole entry): T1 sequence (whole entry)
Procedure, shortened: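 Human full-length GR expressed in insect cells, incubated with compound and 3H-dexamethasone overnight at 4 °C. Bound radioactivity quantified after filtration capture. Nonspecific binding defined with excess unlabelled dexamethasone. Mean of at least two runs.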

[4] = biological target: T1, Glucocorticoid receptor (Homo sapiens); experiment: Transactivation activity at GR-mediated modulation of MMTV promoter activity in human HeLa cells transfected with luciferase gene linked to MMTV promoter after 16 hrs by luciferase reporter gene assay; format: cell-based; procedure, shortened: as §1
[5] = biological target: T1, Glucocorticoid receptor (Homo sapiens); experiment: Transrepression activity at glucocorticoid receptor in human LPS and TPA-stimulated U937 cells assessed as effect on glucocorticoid-induced TNFalpha repression by beta lactamase reporter gene assay relative to dexamethasone; format: cell-based; details: U-937
Procedure, shortened: (§2)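 U937 cells stably carrying a β-lactamase reporter driven by the human TNF-α promoter (-1083 to +182), in 5% charcoal-stripped FBS. Stimulated with 1 µg/mL LPS plus 50 ng/mL TPA, compound exposure 16 h. β-Lactamase read out. Activity expressed as percent of the span between DMSO and 100 nM dexamethasone controls. Mean of at least three runs.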

[6] = biological target: T1, Glucocorticoid receptor (Homo sapiens); experiment: Transrepression activity at glucocorticoid receptor in human LPS and TPA-stimulated U937 cells assessed as effect on glucocorticoid-induced TNFalpha repression by beta lactamase reporter gene assay; format: cell-based; details: U-937; procedure, shortened: as §2
[7] = biological target: T1, Glucocorticoid receptor (Homo sapiens); experiment: Transactivation activity at GR-mediated modulation of MMTV promoter activity in human A549 cells transfected with luciferase gene linked to MMTV promoter after 16 hrs by luciferase reporter gene assay; format: cell-based; procedure, shortened: as §1
[8] = Drug uptake in oxazolone-induced Sprague-Dawley rat chronic dermatitis model at 25 mg/kg, po; format: ADME, organism-based; design: dose 25 mg/kg, route oral; details: in vivo, read-out: Drug uptake
Procedure, shortened: (§3)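 Exposure measured in female Sprague-Dawley rats in the oxazolone chronic dermatitis model: sensitization Day 0, ear challenge Days 7 and 9, daily oral dosing for 7 d from Day 7. Exposure expressed as µM h. Blood collected ~4-5 h after last dose.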

[9] = Drug uptake in oxazolone-induced Sprague-Dawley rat chronic dermatitis model at 5 mg/kg, po; format: ADME, organism-based; design: dose 5 mg/kg, route oral; details: in vivo, read-out: Drug uptake; procedure, shortened: as §3
[10] = tested on: Rattus norvegicus; experiment: Toxicity in oxazolone-induced Sprague-Dawley rat chronic dermatitis model assessed as increase in plasma insulin level at 0.5 to 5 mg/kg, po qd administered after 7 days of oxazolone sensitization measured after 4 to 5 hrs last post treatment on day 14; format: organism-based; design: route oral; details: in vivo
Procedure, shortened: (§4)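 Intact 6-month-old female Sprague-Dawley rats sensitized with oxazolone on ventral abdomen on Day 0. One randomly selected ear challenged with oxazolone on Days 7 and 9, other ear given vehicle. Daily oral dosing for 7 d from Day 7, with 6-methylprednisolone or DEX as positive controls. Blood taken ~4-5 h after last dose for plasma insulin. Inflammation read as inter-ear thickness difference.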

[11] = tested on: Rattus norvegicus; experiment: Antiinflammatory activity in oxazolone-induced Sprague-Dawley rat chronic dermatitis model at 0.5 to 5 mg/kg, po qd administered after 7 days of oxazolone sensitization measured after 4 to 5 hrs last post treatment on day 14; format: functional, organism-based; procedure, shortened: as §4
[12] = Drug uptake in oxazolone-induced Sprague-Dawley rat chronic dermatitis model at 15 mg/kg, po; format: ADME, organism-based; design: dose 15 mg/kg, route oral; details: in vivo, read-out: Drug uptake; procedure, shortened: as §3
[13] = tested on: Rattus norvegicus; experiment: Drug metabolism in oxazolone-induced Sprague-Dawley rat chronic dermatitis model assessed as 2-fluoro-6-(2-((4aS,5R)-1-(4-fluorophenyl)-5-hydroxy-4a-methyl-1,4,4a,5,6,7-hexahydrocyclopenta[f]indazol-5-yl)ethyl)-N-(1-(hydroxymethyl)cyclopropyl)benzamide level at 15 mg/kg, po; details: in vivo
[14] = tested on: Rattus norvegicus; experiment: Drug metabolism in oxazolone-induced Sprague-Dawley rat chronic dermatitis model assessed as 2-{2-[(4aS,5R)-1-(4-fluorophenyl)-5-hydroxy-4amethyl- 1,4,4a,5,6,7-hexahydrocyclopenta[f]indazol-5-yl]ethyl}benzamide level at 20 mg/kg, po; format: ADME, organism-based; design: dose 20 mg/kg, route oral; details: in vivo
[15] = Drug uptake in oxazolone-induced Sprague-Dawley rat chronic dermatitis model at 20 mg/kg, po; format: ADME, organism-based; design: dose 20 mg/kg, route oral; details: in vivo, read-out: Drug uptake; procedure, shortened: as §3

Compound	Emax [1] [%]	Emax [2] [%]	Ki [3] [nM]	IP [4] [nM]	Emax [5] [%]	IP [6] [nM]	IP [7] [nM]	AUC [8] [µM·h]	AUC [9] [µM·h]	AUC [12] [µM·h]	Drug metabolism [13] [µM·h]	Drug metabolism [14] [µM·h]	AUC [15] [µM·h]	Activity [10]	Activity [11]
C=C(C)CNC(=O)c1c(F)cccc1CC[C@]1(O)CCC2=Cc3c(cnn3-c3ccc(F)cc3)C[C@@]21C	24	16	< 1	132	67	119	95	–	–	–	–	–	–	–	–
CNC(=O)c1ccc(CC[C@]2(O)CCC3=Cc4c(cnn4-c4ccc(F)cc4)C[C@@]32C)cc1	< 10	< 10	155	–	12	–	–	–	–	–	–	–	–	–	–
C[C@]12Cc3cnn(-c4ccc(F)cc4)c3C=C1[C@H](O)C[C@@]2(O)CCc1ccc(F)cc1C(N)=O	< 5	< 5	> 400	–	< 5	–	–	–	–	–	–	–	–	–	–
CC(C)(CO)NC(=O)c1ccccc1CC[C@]1(O)CCC2=Cc3c(cnn3-c3ccc(F)cc3)C[C@@]21C	83	71	1	30	88	26	33	–	–	–	–	–	–	–	–
C=CCNC(=O)c1ccccc1CC[C@]1(O)CCC2=Cc3c(cnn3-c3ccc(F)cc3)C[C@@]21C	37	21	1	93	62	123	62	–	–	–	–	–	–	–	–
CC(C)(C)NC(=O)c1ccccc1CC[C@]1(O)CCC2=Cc3c(cnn3-c3ccc(F)cc3)C[C@@]21C	23	14	10	108	79	246	212	–	–	–	–	–	–	–	–
CNC(=O)c1cccc(CC[C@]2(O)CCC3=Cc4c(cnn4-c4ccc(F)cc4)C[C@@]32C)c1	< 10	< 10	15	–	< 10	–	–	–	–	–	–	–	–	–	–
C[C@]12Cc3cnn(-c4ccc(F)cc4)c3C=C1CC[C@@]2(O)CCc1cccc(F)c1C(=O)NC1(CO)CC1	104	79	3	35	96	24	23	–	–	–	–	–	–	–	–
C[C@H]1C[C@@H]2[C@H]([C@@H](O)C[C@@]3(C)[C@H]2CC[C@]3(O)C(=O)CO)[C@@]2(C)C=CC(=O)C=C12 [METHYLPREDNISOLONE]	–	–	–	–	–	–	–	–	–	–	–	–	–	Toxic	Active
Cc1cc2cnn(-c3ccc(F)cc3)c2cc1CCC(=O)CCc1ccc(F)cc1C(=O)O	< 5	< 5	> 400	–	< 5	–	–	–	–	–	–	–	–	–	–
CCCNC(=O)c1c(F)cccc1CC[C@]1(O)CCC2=Cc3c(cnn3-c3ccc(F)cc3)C[C@@]21C	25	17	< 1	43	72	30	26	–	–	–	–	–	–	–	–
CCNC(=O)c1ccccc1CC[C@]1(O)CCC2=Cc3c(cnn3-c3ccc(F)cc3)C(O)[C@@]21C (stereo not given in full)	20	6	40	1320	34	958	1560	–	–	–	–	–	–	–	–
CCNC(=O)c1ccccc1CC[C@]1(O)CCC2=Cc3c(cnn3-c3ccc(F)cc3)C[C@@]21C	51	38	2	107	65	88	39	–	–	–	–	50	75	–	–

Now from value to compound, other results behind:

Emax [1] [%]	Emax [2] [%]	Ki [3] [nM]	IP [4] [nM]	Emax [5] [%]	IP [6] [nM]	IP [7] [nM]	AUC [8] [µM·h]	AUC [9] [µM·h]	AUC [12] [µM·h]	Drug metabolism [13] [µM·h]	Drug metabolism [14] [µM·h]	AUC [15] [µM·h]	Compound	Activity [10]	Activity [11]
< 5	< 5	58	–	6	–	–	–	–	–	–	–	–	C[C@@]12C(=Cc3c(cnn3-c3ccc(F)cc3)C1O)CC[C@@]2(O)CCc1ccc(F)cc1C(N)=O (stereo not given in full)	–	–
48	30	4	83	62	170	60	–	–	–	–	–	–	CC(C)NC(=O)c1ccccc1CC[C@]1(O)CCC2=Cc3c(cnn3-c3ccc(F)cc3)C[C@@]21C	–	–
120	47	< 1	58	70	89	36	–	–	–	–	–	–	C[C@]12Cc3cnn(-c4ccc(F)cc4)c3C=C1CC[C@@]2(O)CCc1cc(F)ccc1C(N)=O	–	–
60	66	2	130	82	56	61	199	134	–	–	–	–	C[C@]12Cc3cnn(-c4ccc(F)cc4)c3C=C1CC[C@@]2(O)CCc1ccccc1C(N)=O	–	–
49	48	2	317	50	263	193	–	–	–	–	–	–	CNC(=O)c1ccccc1CC[C@]1(O)CCC2=Cc3c(cnn3-c3ccc(F)cc3)C[C@@]21C	–	–
41	33	< 1	27	81	20	32	–	–	64	3.8	–	–	CC1(NC(=O)c2c(F)cccc2CC[C@]2(O)CCC3=Cc4c(cnn4-c4ccc(F)cc4)C[C@@]32C)CC1	–	–
82	89	< 1	7	90	3	6	–	–	–	–	–	–	C[C@]12Cc3cnn(-c4ccc(F)cc4)c3C=C1CC[C@@]2(O)CCc1c(F)cccc1C(N)=O	–	–
29	17	2	85	50	127	81	–	–	–	–	–	–	CCCNC(=O)c1ccccc1CC[C@]1(O)CCC2=Cc3c(cnn3-c3ccc(F)cc3)C[C@@]21C	–	–
75	58	< 1	11	84	10	9	–	–	–	–	–	–	C[C@]12Cc3cnn(-c4ccc(F)cc4)c3C=C1CC[C@@]2(O)CCc1cccc(F)c1C(N)=O	–	–
